In ChEMBL document CHEMBL3108694, “Development of novel dual binders as potent, selective, and orally bioavailable tankyrase inhibitors” (J Med Chem, 2013):
Values after ≈ are worked out from the molar mass of the structure shown.

Experiments:
[1] = Volume of distribution at steady state in rat at 0.5 mg/kg, iv; format: ADME, organism-based; design: dose 0.5 mg/kg, route intravenous; details: in vivo, read-out: Vdss
In short: (§1)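 Male rats received a single intravenous dose of 0.5 mg/kg. Mean clearance, steady-state volume of distribution and half-life were reported.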

[2] = Oral bioavailability in rat at 2 mg/kg; format: ADME, organism-based; details: in vivo
[3] = Cmax in CD-1 mouse at 30 mg/kg, po; format: ADME, organism-based; design: dose 30 mg/kg, route oral; details: in vivo
In short: (§2)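 Male CD-1 mice given a single oral dose of 30 mg/kg. Vehicle was 10% Pluronic F68, 30% HPBCD and 60% water, pH adjusted to 10.0 with NaOH for most compounds or to 2.5 with methanesulfonic acid for one. Mean plasma PK parameters were reported.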

[4] = Clearance in rat at 0.5 mg/kg, iv; format: ADME, organism-based; design: dose 0.5 mg/kg, route intravenous; details: in vivo; in short: as §1
[5] = Inhibition of TNKS in human DLD1 cells expressing APC mutant assessed as inhibition of super-Topflash reporter gene transcription after 40 to 48 hrs by dual-glo luciferase reporter gene assay; format: cell-based; details: DLD-1
In short: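 DLD-1 cells carried an 8× TCF-driven firefly luciferase and an EF1a-driven Renilla luciferase, and were seeded at 10 000/well in RPMI with 10% FBS without antibiotics. A 10-point, 3-fold dilution series starting at 10 μM was applied for 40–48 h at 37 °C. Firefly and Renilla activities were read with Dual-Glo reagents.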

[6] = test system: Mus musculus; experiment: Ex vivo inhibition of TNKS in tumor of athymic nude mouse xenografted with human DLD1 cells assessed as inhibition of super-Topflash reporter gene transcription at 10 mg/kg, po qd administered for 3 days measured 24 hrs post last dose by dual-glo luciferase reporter gene assay relative to control; format: functional; details: DLD-1
In short: (§3)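 Athymic nude mice carried subcutaneous DLD-1 tumors engineered with a Wnt-responsive STF firefly luciferase and a constitutive Renilla luciferase. At about 250 mm³, mice were randomized (n = 4 per group) and dosed orally once daily for 3 days at 10 or 50 mg/kg, or with vehicle. Tumor axin2 was measured by MSD immunoassay. STF was read by Dual-Glo, firefly normalized to Renilla. Plasma was taken for exposure.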

[7] = Tmax in CD-1 mouse at 30 mg/kg, po; format: ADME, organism-based; design: dose 30 mg/kg, route oral; details: in vivo; in short: as §2
[8] = (§4) Inhibition of TNKS in human SW480 cells assessed as degradation of total pool of beta-catenin after 40 to 48 hrs; format: cell-based
In short: (§5)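 SW480 cells were seeded at 10 000/well in MEMα with 10% HI FBS, GlutaMAX, pyruvate and 10 mM HEPES. They were treated with a 10-point, 3-fold dilution series at 0.1% final DMSO for 40–48 h at 37 °C, then lysed. Total β-catenin was measured by MSD sandwich immunoassay (polyclonal capture, SULFO-TAG mAb detection).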

[9] = Half life in rat at 0.5 mg/kg, iv; format: ADME, organism-based; design: dose 0.5 mg/kg, route intravenous; details: in vivo; in short: as §1
[10] = test system: Mus musculus; experiment: Ex vivo inhibition of TNKS in tumor of athymic nude mouse xenografted with human DLD1 cells assessed as inhibition of super-Topflash reporter gene transcription at 50 mg/kg, po qd administered for 3 days measured 24 hrs post last dose by dual-glo luciferase reporter gene assay relative to control; format: functional; details: DLD-1; in short: as §3
[11] = Inhibition of TNKS in human SW480 cells assessed as accumulation of axin-2 into cytoplasmic foci after 24 hrs by Hoechst dye-based assay; details: SW480, 24 h
[12] = Fraction unbound in mouse plasma at 5 uM after 5 hrs by equilibrium dialysis method; format: ADME, cell-free
In short: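 Mouse plasma was spiked to a final 5 μM and equilibrium-dialyzed against plasma water (ultrafiltrate) for 5 h at 37 °C in a CO2 incubator, using a rapid equilibrium dialysis device. Fraction unbound was determined in duplicate.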

[13] = AUC (0 to infinity) in CD-1 mouse at 30 mg/kg, po; format: ADME, organism-based; design: time infinity, dose 30 mg/kg, route oral; details: plasma; in short: as §2
[14] = test system: Plasma; experiment: Unbound plasma concentration in athymic nude mouse xenografted with human DLD1 cells at 50 mg/kg, po qd administered for 3 days measured 24 hrs post last dose; format: ADME, organism-based, DLD-1; design: dose 50 mg/kg, route oral; details: in vivo; in short: as §3
[15] = Solubility in fasted state simulated intestinal fluid at pH 6.8; format: ADME
[16] = Intrinsic clearance in rat liver microsomes at 1 uM after 30 mins; format: ADME; details: read-out: CLH
In short: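 Substrate depletion in rat liver microsomes: 0.25 mg protein/mL, 1 mM NADPH and 2 mM MgCl2 in 50 mM potassium phosphate, pH 7.4, prewarmed to 37 °C. Test compound was added to a final 1 μM, and parent loss was measured after 30 min at 37 °C.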

[17] = Half life in CD-1 mouse plasma at 1 uM by LC-MS/MS analysis; format: ADME, cell-free
In short: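 Lithium-heparinized CD-1 mouse plasma was spiked with 1 μM substrate and incubated at 37 °C for 3 h, sampling at 0, 0.167, 1, 2 and 3 h (n = 2). Samples underwent acetonitrile protein precipitation with tolbutamide as internal standard. Analysis was by reversed-phase UPLC-ESI-MS/MS in MRM mode.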

[18] = test system: SW480; experiment: as §4; format: cell-based; details: dose or concentration not given here; in short: as §5
[19] = molecular target: T1, Poly [ADP-ribose] polymerase tankyrase-1 (Homo sapiens, UniProt O95271); experiment: Inhibition of 6x-His-tagged TNKS1 (unknown origin) after 60 mins
T1 sequence (O95271 whole entry): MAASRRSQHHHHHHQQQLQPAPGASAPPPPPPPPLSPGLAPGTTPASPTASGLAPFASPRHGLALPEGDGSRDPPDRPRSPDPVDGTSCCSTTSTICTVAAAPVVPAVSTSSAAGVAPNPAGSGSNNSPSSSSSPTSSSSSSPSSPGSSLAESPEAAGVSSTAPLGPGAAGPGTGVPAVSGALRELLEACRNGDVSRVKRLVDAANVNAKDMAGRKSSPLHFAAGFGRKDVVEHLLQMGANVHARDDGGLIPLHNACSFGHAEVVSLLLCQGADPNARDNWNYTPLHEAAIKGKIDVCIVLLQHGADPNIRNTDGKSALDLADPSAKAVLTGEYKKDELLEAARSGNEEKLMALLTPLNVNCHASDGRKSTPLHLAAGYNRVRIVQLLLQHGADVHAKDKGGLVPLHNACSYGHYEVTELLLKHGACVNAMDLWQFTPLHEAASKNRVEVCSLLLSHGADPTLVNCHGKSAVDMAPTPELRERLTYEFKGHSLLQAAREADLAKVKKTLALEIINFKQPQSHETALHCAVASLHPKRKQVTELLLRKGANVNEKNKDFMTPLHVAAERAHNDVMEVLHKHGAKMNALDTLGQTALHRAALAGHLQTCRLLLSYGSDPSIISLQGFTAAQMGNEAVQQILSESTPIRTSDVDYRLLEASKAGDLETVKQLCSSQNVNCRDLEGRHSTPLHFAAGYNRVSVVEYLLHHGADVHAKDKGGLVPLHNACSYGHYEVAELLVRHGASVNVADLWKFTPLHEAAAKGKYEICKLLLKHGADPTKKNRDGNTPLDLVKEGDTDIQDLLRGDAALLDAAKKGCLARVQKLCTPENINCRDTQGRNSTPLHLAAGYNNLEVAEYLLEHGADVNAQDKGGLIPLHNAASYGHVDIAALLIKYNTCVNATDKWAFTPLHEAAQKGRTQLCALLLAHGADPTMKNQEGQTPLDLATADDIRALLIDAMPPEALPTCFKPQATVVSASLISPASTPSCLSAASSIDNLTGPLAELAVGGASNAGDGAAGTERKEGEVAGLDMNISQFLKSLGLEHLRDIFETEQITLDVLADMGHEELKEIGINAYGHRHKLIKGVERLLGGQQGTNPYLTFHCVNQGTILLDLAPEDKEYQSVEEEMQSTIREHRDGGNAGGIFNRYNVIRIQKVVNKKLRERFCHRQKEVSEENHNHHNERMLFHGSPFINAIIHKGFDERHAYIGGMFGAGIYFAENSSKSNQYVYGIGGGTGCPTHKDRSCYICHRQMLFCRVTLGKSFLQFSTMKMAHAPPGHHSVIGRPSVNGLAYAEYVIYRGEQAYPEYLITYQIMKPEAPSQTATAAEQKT

[20] = Volume of distribution at steady state in rat at 5 mg/kg, iv; format: ADME, organism-based; design: dose 5 mg/kg, route intravenous; details: in vivo, read-out: Vdss
[21] = test system: Rattus norvegicus; experiment: AUC (infinity) in rat at 5 mg/kg, iv; format: ADME, organism-based, Plasma; design: time infinity, dose 5 mg/kg, route intravenous; details: in vivo
[22] = test system: Rattus norvegicus; experiment: Clearance in rat at 5 mg/kg, iv; format: ADME, organism-based; design: dose 5 mg/kg, route intravenous; details: in vivo
[23] = Half life in rat at 5 mg/kg, iv; format: ADME, organism-based; design: dose 5 mg/kg, route intravenous; details: in vivo

SMILES | Vd [1] | bioavailability [2] | Cmax [3] | clearance [4] | IC50 [5] | inhibition in vivo at 10 mg/kg [6] | Tmax [7] | IC50 [8] | half-life [9] | inhibition in vivo at 50 mg/kg [10] | EC50 [11] | fraction unbound at 5 h, 5 µM [12] | AUC(0-inf) [13] | Cp(f) [14] | solubility [15] | half-life at 1 µM [17] | IC50 [19] | also measured
N#Cc1ccc(O[C@H]2CC[C@H](NC(=O)CCSc3nc4ccccc4c(=O)[nH]3)CC2)cc1 | 0.32 L/kg | 21% | 24.2 µM | 2 mL/min/kg | 0.3 nM | 70% | 1.5 h | 1.9 nM | 2.8 h | 79% | 4 nM | 0.006 | 141 µM·h | 0.009 µM | – | – | – | –
O=C(CCSc1nc2ccccc2c(=O)[nH]1)N[C@H]1CC[C@H](c2nnc(-c3ccccc3)o2)CC1 | 0.7 L/kg | 13% | 18.7 µM | 13.8 mL/min/kg | 0.6 nM | 51% | 0.58 h | 4 nM | 1.8 h | 58% | 3.9 nM | 0.017 | 49.5 µM·h | 0.013 µM | 7 µg/mL (≈ 14.7 µM) | – | – | microsomal CLint at 1 µM [16]: 57 µL/min/mg
Cn1nc(-c2ccc(NC(=O)CCc3nc4ccccc4c(=O)[nH]3)cc2)c2ccccc21 | – | – | – | – | – | – | – | – | – | – | – | – | – | – | – | > 16.7 h | 400 nM | inhibition [18]: > 50%
COc1ccccc1NC(=O)c1ccc(NC(=O)CCc2nc3ccccc3c(=O)[nH]2)cc1 | – | – | – | – | – | – | – | 160 nM | – | – | – | – | – | – | 6.6 µg/mL (≈ 14.9 µM) | 0.667 h | 10 nM | Vd [20]: 4.69 L/kg; AUC [21]: 0.11 µM·h; CL [22]: 182 mL/min/kg; half-life [23]: 0.37 h
